ChEMBL document CHEMBL4007413, “Replacing d-Glucosamine with Its l-Enantiomer in Glycosylated Antitumor Ether Lipids (GAELs) Retains Cytotoxic Effects against Epithelial Cancer Cells and Cancer Stem Cells” (J Med Chem, 2017)
The source made the active and inactive calls. The calls are words filed in the database; no cut-off is given here.

What was measured:
[1] = test system: DU-145; test: Induction of membrane lysis in human DU145 cells at 0.01% after 10 mins by EthD-1 staining based fluorescence microscopic analysis
[2] = test system: BT-474; test: Disruption of cancer stem cells spheroids derived from human BT474 cells at >=7.5 uM after 3 days by microscopic analysis; format: functional, cell-based
Method in brief: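 Cancer stem cells were isolated from BT-474 by ALDH1 activity. Equal numbers were seeded in ultra-low-adhesion wells and grown to spheroids. Spheroids were then incubated with or without compounds for 3 days. Spheroid integrity was assessed by light microscopy (×10). Viability was measured in parallel by MTS.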

[3] = test system: MDA-MB-231; test: Cytotoxicity against human MDA-MB-231 cells assessed as decrease in cell viability after 48 hrs by MTS assay; format: functional; details: for CC50: MDA-MB-231, 48 h
Method in brief: (§1)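 Cells were seeded at equal numbers and, after 24 h, exposed to compounds (0–30 µM) for 48 h. MTS reagent (20% v/v) was then added for 1–4 h, and OD490 was read. Cell-free medium wells served as blanks. Media were DMEM/F12 + 10% FBS for BT-474; DMEM + 10% FBS for DU-145 and MDA-MB-231; and DMEM + 10% FBS + 2.5% horse serum for MiaPaCa-2. Values are mean ± SD, n=6.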

[4] = test system: Erythrocyte; test: Induction of hemolysis in sheep erythrocytes at 30 uM after 30 mins by spectrophotometric analysis; format: functional, Ovis aries
[5] = Stability in bovine liver extracts assessed as bovine liver glycosidase mediated compound cleavage by TLC analysis; format: ADME, Bos taurus; details: cattle
Method in brief: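 A bovine liver glycosidase fraction in 0.05 M sodium citrate pH 5.0 was combined with 0.2 M citrate pH 4.4 buffer, substrate (30 mM stock) and Triton X-100 (10% stock) for solubilization. Controls were no enzyme and a β-D-glucose-based GAEL. After 1 h, methanol was added, the mixture was centrifuged, and the supernatant was analysed by TLC. Run in quadruplicate.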

[6] = test system: DU-145; test: Cytotoxicity against human DU145 cells assessed as decrease in cell viability after 48 hrs by MTS assay; format: functional; details: for CC50: DU-145, 48 h
Method in brief: as §1

[7] = test system: BT-474; test: Cytotoxicity against human BT474 cells assessed as decrease in cell viability after 48 hrs by MTS assay; format: functional; details: for CC50: BT-474, 48 h
Method in brief: as §1

[8] = test system: MIA PaCa-2; test: Cytotoxicity against human MIAPaCa2 cells assessed as decrease in cell viability after 48 hrs by MTS assay; format: functional; details: for CC50: MIA PaCa-2, 48 h
Method in brief: as §1

[9] = test system: BT-474; test: Cytotoxicity against cancer stem cells derived from human BT474 cells assessed as cancer stem cell death at 7.5 uM after 3 days by MTS assay; format: functional
Method in brief: (§2)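 CSCs were isolated from BT-474 using ALDH1 activity as the stemness marker. They were grown in ultra-low adhesion wells for 4 days to form spheroids. Spheroids were then exposed to compounds (0–20 µM) for 3 days. Viability was read by MTS assay and expressed as % of untreated control.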

[10] = test system: BT-474; test: Cytotoxicity against cancer stem cells derived from human BT474 cells assessed as cancer stem cell death at 20 uM after 3 days by MTS assay; format: functional
Method in brief: as §2

[11] = test system: BT-474; test: Disruption of cancer stem cells spheroids derived from human BT474 cells at 7.5 uM after 3 days by microscopic analysis; format: functional, cell-based
Method in brief: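 Equal numbers of ALDH1-selected BT-474 cancer stem cells were seeded in ultra-low adhesion wells and grown to form spheroids. Spheroids were incubated with or without compound for 3 days. Spheroid integrity was judged by microscopic imaging at ×10.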

## CC(C)(C)CC(C)(C)c1ccc(OCCOCCOCCOCCOCCOCCOCCOCCOCCOCCO)cc1
[1]
  Activity: Active

## CCCCCCCCCCCCCCCCOC[C@H](CO[C@@H]1O[C@H](CO)[C@@H](O)[C@H](O)[C@H]1N)OC
[2]
  Activity: Active
[3]
  CC50: 6.5 to 13 µM
[4]
  Activity: <5%
[5]
  Stability: Stable
[6]
  CC50: 6.5 to 13 µM
[7]
  CC50: 6.5 to 13 µM
[8]
  CC50: 6.5 to 13 µM

## CCCCCCCCCCCCCCCCOC[C@H](CO[C@H]1O[C@H](CO)[C@@H](O)[C@H](O)[C@H]1N)OC
[3]
  CC50: 6 to 10.5 µM
[6]
  CC50: 6 to 10.5 µM
[7]
  CC50: 6 to 10.5 µM
[8]
  CC50: 6 to 10.5 µM

## CC[C@@H](C(=O)[C@@H](C)[C@@H](O)[C@H](C)[C@@H]1O[C@@H]([C@@H](CC)C(=O)O)CC[C@@H]1C)[C@H]1O[C@]2(C=C[C@@H](O)[C@]3(CC[C@@](C)([C@H]4CC[C@](O)(CC)[C@H](C)O4)O3)O2)[C@H](C)C[C@@H]1C [SALINOMYCIN]
[3]
  Activity: Active
[9]
  Activity: 60%
[10]
  Activity: 87%
[6]
  Activity: Active
[7]
  Activity: Active
[8]
  Activity: Active
[11]
  Activity: inactive
